According to ChEMBL document CHEMBL1123705, “Antitumor agents. 86. Synthesis and cytotoxicity of alpha-methylene-gamma-lactone-bearing purines” (1987):
In brackets after ≈: the same amount, converted by molar mass.

Experiments:
Type in all cases: functional
L1210 = test: Compound was tested for its antitumor activity and the cytotoxicity against L1210 lymphoid leukemia screen; conditions: Mus musculus, read-out: ED50 (the source's name)
Summary of the method: (§1)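 Run per the NIH cytotoxicity protocol. Viable cells were counted by trypan blue exclusion and expressed as a percentage of the 0.05% Tween 80–water control. ED₅₀ was estimated from a semilog plot against drug concentration.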

P388 = test: Compound was tested for its antitumor activity and the cytotoxicity against P-388 lymphocytic leukemia screen; conditions: Mus musculus, read-out: ED50 (the source's name); summary of the method: as §1
KB = test: Compound was tested for its antitumor activity and the cytotoxicity against KB human carcinoma of the nasopharynx screen; conditions: read-out: ED50 (the source's name); summary of the method: as §1

| SMILES | EC50 (L1210) [µg/mL] | EC50 (P388) [µg/mL] | EC50 (KB) [µg/mL] |
| --- | --- | --- | --- |
| COc1cc([C@@H]2c3cc4c(cc3[C@@H](O[C@@H]3O[C@@H]5CO[C@@H](C)O[C@H]5[C@H](O)[C@H]3O)[C@H]3COC(=O)[C@H]23)OCO4)cc(OC)c1O [ETOPOSIDE] | 1.58 (≈ 2.68 µM) | 1.71 (≈ 2.91 µM) |  |
| C=C1CC(C)(Cn2cnc3c(N)ncnc32)OC1=O (stereo unspecified) | 0.3 (≈ 1.16 µM) | > 20 | 5 (≈ 19.3 µM) |
| C=C1CC(C)(Cn2cnc3c(O)ncnc32)OC1=O (stereo unspecified) | 2 (≈ 7.68 µM) | > 20 | > 10 |
| C=C1CC(C)(Cn2c(N)nc3ncnc-3c2O)OC1=O (stereo unspecified) | 1.3 (≈ 4.72 µM) | > 20 | > 10 |
